Measurements pooled from the literature.
Lines come from different studies, so protocols differ.
PDGFRA: Platelet-derived growth factor receptor alpha (PDGFRA, Homo sapiens, UniProt P16234)
PDGFRA T674I: Platelet-derived growth factor receptor alpha (PDGFRA, Homo sapiens, UniProt P16234, T674I)
PDGFRA D842V: Platelet-derived growth factor receptor alpha (PDGFRA, Homo sapiens, UniProt P16234, D842V)

Structure (SMILES)	target	effect on	action	technique	tested at	quantity	value
COc1cc(/C=C/C(=O)CC(=O)/C=C/c2ccc(O)c(OC)c2)ccc1O	PDGFRA	enzyme activity	inhibitor		1 µM	activity vs control	92%
CC(C)(C)c1nc2c(s1)c1nc(N)ncc1c1ccc(NS(=O)(=O)c3c(F)cccc3F)c(F)c12	PDGFRA	enzyme activity	inhibitor	radiometric	1 µM	remaining activity	97%
CC/C(=N\NC(=O)NCc1cccc(O)c1)c1ccc(O)c(C)c1O	PDGFRA T674I	enzyme activity	inhibitor		0.1 µM	inhibition	-0.2%
CN([C@@H]1CCc2c(CC(=O)O)c3cc(S(C)(=O)=O)ccc3n2C1)S(=O)(=O)c1ccc(F)cc1	PDGFRA	cell-free assay		competition with immobilised ligand	1 µM	remaining binding	100%
O=C(Nc1cnn(-c2csc(C(=O)NC3COC3)c2)c1)Nc1ccccc1Cl	PDGFRA	enzyme activity	inhibitor		5 µM	remaining activity	95.2%
CCc1ccccc1C(=O)Nc1n[nH]c2c(C)c(F)c(C3C(C#N)=C(C)N(C)C(C)=C3C#N)cc12	PDGFRA	cell-free assay		competition with immobilised ligand	1 µM	remaining binding	100%
COc1cc2ncnc(Nc3ccc(Oc4ccccc4)cc3C)c2cc1OC	PDGFRA T674I	enzyme activity	inhibitor		1 µM	inhibition	0%
Cc1cnc(NC2CCOCC2)nc1-n1cnc(C(=O)NC(CN)c2cc(F)cc(Cl)c2)c1 (centres unmarked)	PDGFRA D842V	enzyme activity	inhibitor	radiometric	1 µM	remaining activity	104%
CCN(CC)c1ccc(C2=NNC(=O)CC2C)cc1[N+](=O)[O-] (centres unmarked)	PDGFRA	enzyme activity	inhibitor		10 µM	remaining activity	91%
O=C1NC(=O)c2cc(Nc3ccc(F)cc3)c(Nc3ccc(F)cc3)cc21	PDGFRA	cell-free assay	inhibitor		0.5 µM	remaining signal	101%
FC(F)(F)Oc1cccc(-c2cnc3ccc(-c4ccncc4)nn23)c1	PDGFRA	enzyme activity	inhibitor	radiometric	5 µM	activity vs control	49%
O=C(Nc1ccc(Oc2ccc(F)cc2)cc1)N1CCc2ncccc2[C@H]1c1ccc(F)cc1	PDGFRA	cell-free assay		competition with immobilised ligand	1 µM	remaining binding	95%
COc1cc2ncnc(Nc3ccc(Oc4ccccc4)c(C)c3C)c2cc1OC	PDGFRA T674I	enzyme activity	inhibitor		1 µM	inhibition	9%
O=C1Nc2ccc(Cl)cc2C1=Cc1cc(Cl)c(O)c(Cl)c1	PDGFRA	cell-free assay			0.5 µM	remaining signal	70.3%
COc1ccc2cc(OCC3(C(=O)O)CN(C(=O)c4ccc(F)cc4)C3)ccc2c1	PDGFRA	cell-free assay		competition with immobilised ligand	1 µM	remaining binding	100%
Cc1ccc(Nc2nccc(N(C)c3ccc4c(C)n(C)nc4c3)n2)cc1S(N)(=O)=O	PDGFRA	cell-free assay	inhibitor		0.5 µM	remaining signal	13.9%
Cc1cc(NC(=O)c2cccc3cc(-c4cccc5[nH]nc(N)c45)ccc23)ccc1F	PDGFRA D842V	enzyme activity	inhibitor		0.1 µM	activity vs control	28%
CNC(=O)c1cc(Oc2ccc(NC(=O)Nc3ccc(Cl)c(C(F)(F)F)c3)cc2)ccn1	Platelet-derived growth factor receptor alpha (PDGFRA, Homo sapiens, UniProt P16234, V561D)	enzyme activity	inhibitor		10 µM	inhibition	100%
CCN(CC)CCNC(=O)c1c(C)[nH]c(/C=C2\C(=O)Nc3ccc(F)cc32)c1C	PDGFRA	cell-free assay			0.5 µM	remaining signal	10.9%
O=C(Nc1cnn(-c2csc(C(=O)NC3COC3)c2)c1)Nc1c(F)cccc1Cl	PDGFRA	enzyme activity	inhibitor		5 µM	remaining activity	107%
CN1CCN(c2cnc3c(C4CCN(C(=O)c5ccc(OC(F)(F)F)cc5N)CC4)ncnc3c2)CC1	PDGFRA	cell-free assay		competition with immobilised ligand	1 µM	remaining binding	100%
CCCOc1ccc(OC)c(F)c1C(=O)c1ccc(C(=O)N[C@@H]2CNC[C@H]2NC(=O)c2ccc3[nH]ncc3c2)cc1	PDGFRA D842V	enzyme activity	inhibitor		10 µM	remaining activity	12%
Cc1ccc(NC(=O)c2ccc(C)c(C(F)(F)F)c2)cc1C#Cc1nn(C2CCC(O)CC2)c2ncnc(N)c12 (centres unmarked)	PDGFRA	cell-free assay	inhibitor		10 µM	remaining signal	60%
CN(C)c1ncnc(-c2ccc3nc(Nc4cc(CN5CCN(C(=O)CC(F)(F)F)CC5)ccn4)[nH]c3c2)c1Cl	PDGFRA	cell-free assay		competition with immobilised ligand	1 µM	remaining binding	61%
Cc1ccc(C(=O)NCc2ccsc2)cc1C#Cc1cn(C(C)C)c2ncnc(N)c12	PDGFRA	enzyme activity	inhibitor		1 µM	activity vs control	4%
C[C@H](c1ccc(F)cc1)N(Cc1cccc(C(=O)O)c1)C(=O)c1cnc2ccccc2c1	PDGFRA	cell-free assay		competition with immobilised ligand	1 µM	remaining binding	100%
COc1cc(Nc2cnc(C#N)c(O[C@H](C)CN(C)C)n2)ncc1-c1cnn(C)c1	PDGFRA	enzyme activity	inhibitor	radiometric	1 µM	remaining activity	60%
CN(C)C(=O)Cn1cc(-c2nc([C@@](C)(c3ccc(-c4cnc(N)nc4)cc3)C3CC3)no2)cn1	PDGFRA	cell-free assay		competition with immobilised ligand	1 µM	remaining binding	100%
COc1cc(-c2cc(-c3ccc(N4CCNCC4)cc3)cnc2N)cc(OC)c1OC	PDGFRA T674I	enzyme activity	inhibitor		1 µM	inhibition	4%
